NR1D1 modulator: Rev-erb alpha (human) modulation. P20393. 370,000 tested, 0.79% active. AID 1259318. activity, % at 10 µM. Rev-erbα–FITC-DNA binding, fluorescence polarization, 90 min;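 active = activity above about 14%, limit read from the data; passing the limit was not always enough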
NR2E3 ag-1: activates human NR2E3 receptor; Q9Y5X4; CHO-S Gal4-NCOR/VP16-NR2E3 two-hybrid, luciferase; inhibition of corepressor binding, % at 3.98 µM; 360,000 tested, 0.35% active;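 active = inhibition above the mean of all tested compounds plus 3 SD, cut at about 70% in these data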;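 also: higher means lower luciferase signal from less NR2E3 corepressor binding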
Target sequence (Q9Y5X4 whole entry, looked up, the tested form may be a part): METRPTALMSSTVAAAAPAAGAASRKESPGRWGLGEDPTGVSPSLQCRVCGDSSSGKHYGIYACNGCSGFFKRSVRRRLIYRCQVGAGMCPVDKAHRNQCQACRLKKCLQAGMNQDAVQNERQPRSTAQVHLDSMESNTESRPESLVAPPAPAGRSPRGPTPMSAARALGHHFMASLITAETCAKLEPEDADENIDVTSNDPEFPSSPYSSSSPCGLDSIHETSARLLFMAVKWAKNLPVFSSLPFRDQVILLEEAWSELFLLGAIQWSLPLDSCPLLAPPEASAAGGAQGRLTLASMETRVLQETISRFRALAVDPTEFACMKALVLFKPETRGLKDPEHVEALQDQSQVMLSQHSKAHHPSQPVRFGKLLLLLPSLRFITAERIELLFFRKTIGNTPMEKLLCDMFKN
PG9 Ab binder: PG9 antibody binding by small molecule; TR-FRET gp120-PG9 antibody binding; inhibition, % at 6.7 µM; 360,000 tested, 0.43% active; AID 624416; in the data active = inhibition above about 8.5%
NR2E3 ag-2: NR2E3 (human) agonism; Q9Y5X4; GST-NR2E3/biotin-RetCOR TR-FRET, 1536-well; inhibition of corepressor binding, % at 4.78 µM; 320,000 tested, 0.12% active; AID 2300;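 active = percent inhibition above the cutoff of mean plus 3 SD of all tested compounds, set per screening campaign, cut at about 20% in these data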
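Material: NR2E3–RetCOR corepressor complex / Amount: 1.35 nM GST-NR2E3 / Medium: Tris pH 7.5 / Compound: single nominal compound dose of 4.8 µM / Incubation: 5 h at 4 °C / Technique: TR-FRET, Eu(K)-anti-GST donor, streptavidin-D2 acceptor, ex 340, em 617/671 nm / Read-out basis: percent loss of FRET ratio relative to control wells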
MC4R ag barr: human MC4R agonism via beta-arrestin; P32245; U2OS MC4R beta-arrestin complementation, luminescence; percent of melanotan II response, DMSO zero; activation, % at 8.9 µM; 360,000 tested, 0.98% active;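 active = activation above a per-plate cutoff, the mean activation of sample wells on that plate plus 3 SD, cut at about 8% in these data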
Target sequence (P32245 whole entry, looked up): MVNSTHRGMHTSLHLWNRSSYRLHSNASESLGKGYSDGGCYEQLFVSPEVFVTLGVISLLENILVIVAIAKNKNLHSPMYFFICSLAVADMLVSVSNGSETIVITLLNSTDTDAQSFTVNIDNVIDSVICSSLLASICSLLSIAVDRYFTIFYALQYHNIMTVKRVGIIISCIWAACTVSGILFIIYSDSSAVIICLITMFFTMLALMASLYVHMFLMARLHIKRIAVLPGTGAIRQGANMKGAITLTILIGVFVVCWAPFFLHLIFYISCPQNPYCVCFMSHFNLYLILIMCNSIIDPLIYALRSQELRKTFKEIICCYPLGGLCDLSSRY
MC4R antagonist: blocks human MC4R cAMP signaling; P32245; MC4R-expressing cells, MTII-stimulated cAMP, LANCE TR-FRET; inhibition, % at 6.5 µM; 360,000 tested, 0.48% active; AID 540295;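 active = inhibition above its plate's cutoff, the mean of tested wells on that plate plus 3 SD, cut at about 29% in these data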
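Material – human MC4R-expressing U2OS cells · Repeats – no replicates · Detection – TR-FRET with Eu-cAMP and labeled anti-cAMP, 671 nm · Times – compound 30 min, challenge 1 h, detection 1 h · Compound – single nominal compound dose of 6.5 µM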
NR2E3 ag confirm: confirmation of human NR2E3 nuclear receptor agonists; shares compounds with NR2E3 ag-2; cell-free NR2E3 corepressor release, TR-FRET, 5 h; activation (reported as inhibition), % at 3.98 µM; 360 tested, 39% active; AID 2379; in the data active = activation above about 20%
PPARg-NCOR2 ag: counter-screen for NR2E3 agonists: human PPARgamma-NCOR2 interaction agonists; shares compounds with NR2E3 ag-2; TR-FRET PPARg-NCOR2 coregulator interaction, biochemical; inhibition, % at 3.98 µM; 360 tested, 45% active; AID 504787; in the data active = inhibition above about 20%
cAMP nonselect: nonselective cAMP signaling inhibitor, MC4R antagonist counter-screen. shares compounds with MC4R antagonist. parental U2OS, forskolin cAMP, LANCE TR-FRET. inhibition, % at 6.5 µM. 1,600 tested, 26% active. AID 602193;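 active = mean inhibition over triplicates above the low-control well mean plus 3 SD, set per campaign, cut at about 13% in these data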;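 also: signal is single emission at 671 nm which falls as cellular cAMP rises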
MC4R cAMP antag: human MC4R cAMP antagonism confirmation; shares compounds with MC4R antagonist; MC4R-expressing cells, MTII-stimulated cAMP, TR-FRET; inhibition, % at 6.5 µM; 1,600 tested, 27% active; AID 602195; in the data active = inhibition above about 29%
MC4R barr conf: human MC4R beta-arrestin agonism confirmation. shares compounds with MC4R ag barr. activation, % at 8.9 µM. U2OS MC4R beta-arrestin recruitment, luminescence; scaled DMSO 0%, Melanotan II 100%. 2,400 tested, 31% active;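 active = mean activation across replicates above the hit cutoff set in the earlier primary screen, cut at about 8% in these data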
MOR-DOR barr ag: activates mu-delta opioid heterodimer, MC4R agonist counter-screen. shares compounds with MC4R ag barr. AID 602194. activation, % at 9.2 µM. U2OS PathHunter beta-arrestin, beta-gal luminescence; percent of deltorphin B response, DMSO zero. 2,400 tested, 5.8% active;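 active = mean activation across replicates exceeds the hit threshold derived in the earlier primary screen, cut at about 18% in these data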
PG9 binder conf: PG9 antibody binding, confirmed. shares compounds with PG9 Ab binder. TR-FRET PG9 antibody binding, biochemical. inhibition, % at 6.7 µM. 1,500 tested, 90% active. AID 651571; in the data active = inhibition above about 9%
PGV04 Ab binding: PGV04 control antibody binding, counter-screen; TR-FRET PGV04 antibody-gp120 binding, biochemical; 1,500 tested, 95% active; AID 651604; inhibition, % at 6.7 µM; shares compounds with PG9 Ab binder; in the data active = inhibition above about 9.5%
NR1D1 mod conf: confirmation of modulators of human Rev-erb alpha DNA binding | 3,000 tested, 61% active | Rev-erb alpha FITC-DNA binding, fluorescence polarization, 90 min | activation, % at 25 µM | shares compounds with NR1D1 modulator;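 active = activation at or above a set limit, or at least 3 SD above the negative control mean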
RORg counter: affects RORgamma DNA binding in a Rev-erb alpha counter-screen. shares compounds with NR1D1 modulator. purified RORgamma protein-FITC-DNA binding, fluorescence polarization. IC50, µM. 910 tested, 8% active. AID 1259320;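 active = Compounds whose fitted half-maximal concentration for disrupting protein-DNA binding is below 10 micromolar; the record names Rev-erb in its text, so the target is in doubt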
Large screens that a line does not name were inactive (follow-up assays come after a bar, where shown). A selection: hits, their analogues and other compounds. The true share with any hit is near 2.7%.

COc1ccc2nc(C)cc(SCC(NC(C)=O)C(=O)OC(C)C)c2c1 (centres undefined)	none
O=C(CN1CCN(Cc2ccccc2)CC1)Nc1cccc(Cl)c1	none
O=C1C(=O)N(Cc2cccnc2)C(c2cccc(F)c2)/C1=C(/O)c1ccc2c(c1)OCO2 (centres undefined)	PG9 Ab binder 21, NR2E3 ag-2 24 | NR2E3 ag confirm 26 | PPARg-NCOR2 ag 28 | PG9 binder conf 44 | PGV04 Ab binding 52
CCc1cc2cc(C(=O)Nc3ccc(C)cc3)sc2s1	NR1D1 modulator 45, PG9 Ab binder 31, NR2E3 ag-2 33 | NR2E3 ag confirm 20 | PPARg-NCOR2 ag 23 | PG9 binder conf 29 | PGV04 Ab binding 36 | NR1D1 mod conf 17
CCc1cccc(NC(=O)Cn2c(=O)c3cccn3c3ccccc32)c1	NR1D1 modulator 28, PG9 Ab binder 26, NR2E3 ag-2 26, MC4R ag barr 11 | NR2E3 ag confirm inactive | PPARg-NCOR2 ag inactive | MC4R barr conf inactive | MOR-DOR barr ag inactive | PG9 binder conf 28 | PGV04 Ab binding 36 | NR1D1 mod conf inactive
Cc1ccc(Cn2ccc(NC(=O)CCSc3nc(-c4ccco4)cc(C(F)(F)F)n3)n2)cc1	none
CCC(=O)Nc1ccccc1C(=O)OCC(=O)c1ccccc1	none
COc1ccc(-n2ncc3c2CC(C)(C)CC3NC(=O)CN2CCOC2=O)cc1 (centres undefined)	none (no result: NR2E3 ag-2)
COc1cccc(CNC(=O)CCCn2c(=S)[nH]c3cc4c(cc3c2=O)OCO4)c1	NR1D1 modulator 86, PG9 Ab binder 28, NR2E3 ag-2 26 | NR2E3 ag confirm 31 | PPARg-NCOR2 ag 36 | PG9 binder conf 15 | PGV04 Ab binding 23 | NR1D1 mod conf 57 | RORg counter inactive
CCOC(=O)c1cnc2ccccc2c1NCCO	none
CCOc1ccccc1NC(=O)CSc1nc(N)c(C#N)cc1C#N	NR1D1 modulator 84, PG9 Ab binder 66, NR2E3 ag-2 43 | NR2E3 ag confirm 33 | PPARg-NCOR2 ag 54 | NR1D1 mod conf 46 | RORg counter inactive
O=C(C1=C(O)C(=O)N(Cc2ccco2)C1c1cccnc1)c1cc2ccccc2o1 (centres undefined)	PG9 Ab binder 15, NR2E3 ag-2 38 | NR2E3 ag confirm 43 | PPARg-NCOR2 ag 42 | PG9 binder conf 31 | PGV04 Ab binding 46
Cc1ccc(-c2cc(C(=O)O)c3cc(Br)ccc3n2)o1	PG9 Ab binder 14, NR2E3 ag-2 31 | NR2E3 ag confirm 24 | PPARg-NCOR2 ag 36 | PG9 binder conf 10 | PGV04 Ab binding 20
CN(C)CCCN1C(=O)C(O)=C(C(=O)c2cc3ccccc3o2)C1c1ccccc1 (centres undefined)	PG9 Ab binder 36, NR2E3 ag-2 30 | NR2E3 ag confirm 27 | PPARg-NCOR2 ag 28 | PG9 binder conf 37 | PGV04 Ab binding 55
CC(C)CNc1ncnc2c1ncn2[C@H]1CN(Cc2ccncc2)C[C@@H](CO)O1	none (no result: NR2E3 ag-2)
c1ccc2c(c1)nc(N1CCOCC1)c1ccccc12	none
O=C1NC(Cc2ccccc2)c2nc3cc(F)c(F)cc3c(=O)n2-c2ncccc21 (centres undefined)	none (no result: NR2E3 ag-2)
CCc1c(C(=O)O)[nH]c2ccc(Br)cc12	PG9 Ab binder 14, NR2E3 ag-2 43 | NR2E3 ag confirm 41 | PPARg-NCOR2 ag 30 | PG9 binder conf 26 | PGV04 Ab binding 27
Cc1sc2ncn(CCC(=O)O)c(=O)c2c1C	none
O=C(CCn1c(=S)oc2ccccc21)Nc1cccc(F)c1	none
CCCCNc1c(-c2ccc(OC)c(SC(C)CC)c2)nc2ccc(Cl)cn12 (centres undefined)	none (no result: NR2E3 ag-2)
O=C(O)CNS(=O)(=O)c1cccc2nsnc12	none
CC(=O)c1sc2nc(SCC(=O)NCCc3ccccc3)[nH]c(=O)c2c1C	PG9 Ab binder 36, NR2E3 ag-2 32 | NR2E3 ag confirm inactive | PPARg-NCOR2 ag 20 | PG9 binder conf 37 | PGV04 Ab binding 42
CCN(C(=O)COC(=O)c1ccc2ccccc2c1)c1c(N)n(Cc2ccccc2)c(=O)[nH]c1=O	none
CC(C)C1Cc2ccccc2-c2[nH]c(=S)[nH]c(=O)c21 (centres undefined)	PG9 Ab binder 30, NR2E3 ag-2 20, MC4R antagonist 36 | NR2E3 ag confirm 21 | PPARg-NCOR2 ag 26 | cAMP nonselect 21 | MC4R cAMP antag 48 | PG9 binder conf inactive | PGV04 Ab binding inactive

Screening data (PubChem)
